The EternaBench riboswitch data

Test system: MS2 coat protein
Test: apparent Kd, MS2 coat protein; higher = weaker binding; RNA-MaP array; FMN 200 µM where present
How it was run: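 Stalled E. coli RNA polymerase transcribed each design on Illumina sequencing-chip clusters. The clusters were titrated with SNAP-549-labelled MS2 coat protein, starting at 0.7 or 1.5 nM and doubling up to 3 µM, first without ligand and then with constant ligand, in 100 mM Tris-HCl pH 7.5, 80 mM KCl, 4 mM MgCl2, BSA, DTT, yeast tRNA and Tween-20. Green signal was normalised to red-channel RNA signal and to the control-cluster median Fmax. The apparent Kd is the median of filtered binding-curve fits made for each cluster.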

[1] = designed as: OFF switch for flavin mononucleotide, no ligand
[2] = ligand present: flavin mononucleotide, designed as: OFF switch for flavin mononucleotide
[3] = designed as: ON switch for flavin mononucleotide, no ligand
[4] = ligand present: flavin mononucleotide, designed as: ON switch for flavin mononucleotide

Row | Sequence | apparent Kd [1] | apparent Kd [2] | apparent Kd [3] | apparent Kd [4]
1 | GACUGCCGAGGAUAUACAUGAGGAUCACCCAUGUGCUUCAGCAUCGAAAGAUGCAUGGGUAGAAGGCGGUAGUC | 27.4 nM | 72 nM | – | –
2 | UGGAACAUGGGAGGAUAUGGGAUGAUAACAUGAGGAUCACCCAUGUUAAAGAUGCCGAGAGGCAACUAGAAGGCCCAUGUUCCU | – | – | 368 nM | 60.5 nM
3 | AUUAUUAAUGCAGGAUAUGAUUAACAUGAGGAUCACCCAUGUGGUGUUGUGAGUAAGGAGAGUGAUCAGAAGGGCAUUUUUUUU | – | – | 493 nM | 695 nM
4 | AGCGGCGCAGACCACCGCAAAACCAGAAGGACAUGAGGAUCACCCAUGUAACAAAACAGGGCGAUGUAGGAUAUGGCAAACCCA | 16.3 nM | 18.8 nM | – | –
5 | CGUGCUAUGUAGAAGGCAGAUCUGAUUCAGAUCUGAGGAUAUACAUGAGGAUCACCCAUGUUAUGCACCAGCACGAGAGUGCAG | 7.18 nM | 14.4 nM | – | –
6 | AAGAAACAUGAGGAUCACCCAUGUGAGGAUAUGAGCAAGAAAAGAAAAGAAAGAAGAAUCAGAAGGCACAAAGG | 39.6 nM | 75.7 nM | – | –
7 | AAGAUGUAAGGAUAUGCUGCUCGUCACUUGCGUGAUGAGUAGCAGAAGGUACAUGAGGAUCACCCAUGUAAAGA | 30.4 nM | 43.3 nM | – | –
8 | CUUUUGUGAGGAUAUUGGUAGUAAAUGAAUAAAAUUAUUACCGAGAAGGCACAUGAGGAUCACCCAUGUUCCUC | 47.7 nM | 491 nM | – | –
9 | GAUACACAUGAGGAUCACCCAUGUGAGGAUAUGCGUACGUUGUCCGUAGGCGACGUGCGCAGAAGGCGCGAGGU | 41.4 nM | 36.2 nM | – | –
10 | UGAUCUUGGGUCAGGAUAUGCUGGUAUUUUUGCCAGCAGAAGGGACAUGAGGAUCACCCAUGUUCUUGGUUUUU | 11.7 nM | 14.9 nM | – | –
11 | GGUCGUCACAUUAACAUGAGGAUCACCCAUGUAAAAUAACAUGAGGAUAUGCAUCCUAAUUGGAUGCAGAAGGCAUGGACGACC | – | – | 7.86 nM | 6.02 nM
12 | CUGUAGUCAGGAUAUACAUGAGGAUCACCCAUGUAAAAUUUUAAUUUAAUUUGAAGGUGUAGAAGGGACCAGUU | 34.3 nM | 32.9 nM | – | –
13 | GGCGUUCGCACAGGAUAUGCAUUAGACAUGAGGAUCACCCAUGUAGGCUAAGCAGAAGGGUGGGUGUGUCUAAGGAAAUUCUUC | – | – | 172 nM | 42.4 nM
14 | GUAGCAUACCAAGGAUAUUCAGGGCUUGGAUAGACAUGAGGAUCACCCAUGUGGCGAAAGUCAAGGGAGAAGGUGGUAUGCUAC | – | – | 17.6 nM | 13.4 nM
15 | GAACCACAUGAGGAUCACCCAUGUCUAAGAAAUUAAGGAUAUGCACAAAAGGAAAUAACUGCAGAAGGUAAACGAA | – | – | 33.4 nM | 27.4 nM
16 | UUUCCGCGAGGAUAUGCGGGUUGUGCUUUUCAUUUCUUAUAACAUGAGGAUCACCCAUGUAGAAGGUGCUUCUU | 151 nM | 144 nM | – | –
17 | AAUAACAGAGGAUAUACUAUUUUAUGUGUUUGUUGUUUUGAACAUGAGGAUCACCCAUGUAGAAGGCUGAUUAA | 40.5 nM | 47 nM | – | –
18 | GCCGUACAUGAGGAUCACCCAUGUCAGGAUAUUUAGCACUCGGAAUUUCCGAGAGGUCAAAGAAGGGACAUUGC | 17.5 nM | 26.9 nM | – | –
19 | AUCCCGAUAGCAGGAUAUUUCUGCAGUUGUGGUUAGGUCGCCCUACAUGAGGAUCACCCAUGUAGAGAGAAGGGCUGUGGUAAU | 6.71 nM | 6.83 nM | – | –
20 | GUCAGCUCGUGAGGAUAUACAACACUGCUUCGGCAGUGUAUUAAGAUCACAUGAGGAUCACCCAUGUAGAAGGCACGAGCGGAU | 14.4 nM | 244 nM | – | –
21 | UGAGCCUCGUGAGGAUAUACAUGAGGAUCACCCAUGUAAUAGGAUGAACGGUGGAAACACCGAAUGUAGAAGGCACGAGGCUCA | 82.2 nM | 869 nM | – | –
22 | GUACGUGGACAGAAGGUGACAUGAGGAUCACCCAUGUUAGCUCGGGUACGAGCGAUCCGCGUGAUUGAGGAUAUGUCUGCGGGC | 39.7 nM | 59 nM | – | –
23 | GAUCUGACAGGAUAUACAUGAGGAUCACCCAUGUGCGAGCUAGCGAAAGCUAGCUCAGGUAGAAGGGUCAGAUC | 12 nM | 16.4 nM | – | –
